eIF4E-4G inh: eIF4E/eIF4G interaction inhibition in translation initiation; TR-FRET eIF4E-eIF4GI(517-606) binding, 2 h; inhibition, % at 21.7 µM; 220,000 tested, 0.37% active;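 further: 0% = full FRET control wells and 100% = background wells lacking eIF4GI fragment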
Wee1 degr inh: inhibitors of human Wee1 degradation; P30291; reporter increase, % at 5 µM; 220,000 tested, 1.2% active; AID 1321; HeLa Luc-Wee1K328M stability, luciferase luminescence; 100% = proteasome inhibitor MG132 effect;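 active means activation above the mean of all tested compounds plus 3 SD, set per screening run, cut at about 8.8% in these data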;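 further: cells exposed to compound for 20 h before luminescence read; 0% = DMSO alone and 100% = MG132 at 30 µM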
Target sequence (P30291 whole entry K328M): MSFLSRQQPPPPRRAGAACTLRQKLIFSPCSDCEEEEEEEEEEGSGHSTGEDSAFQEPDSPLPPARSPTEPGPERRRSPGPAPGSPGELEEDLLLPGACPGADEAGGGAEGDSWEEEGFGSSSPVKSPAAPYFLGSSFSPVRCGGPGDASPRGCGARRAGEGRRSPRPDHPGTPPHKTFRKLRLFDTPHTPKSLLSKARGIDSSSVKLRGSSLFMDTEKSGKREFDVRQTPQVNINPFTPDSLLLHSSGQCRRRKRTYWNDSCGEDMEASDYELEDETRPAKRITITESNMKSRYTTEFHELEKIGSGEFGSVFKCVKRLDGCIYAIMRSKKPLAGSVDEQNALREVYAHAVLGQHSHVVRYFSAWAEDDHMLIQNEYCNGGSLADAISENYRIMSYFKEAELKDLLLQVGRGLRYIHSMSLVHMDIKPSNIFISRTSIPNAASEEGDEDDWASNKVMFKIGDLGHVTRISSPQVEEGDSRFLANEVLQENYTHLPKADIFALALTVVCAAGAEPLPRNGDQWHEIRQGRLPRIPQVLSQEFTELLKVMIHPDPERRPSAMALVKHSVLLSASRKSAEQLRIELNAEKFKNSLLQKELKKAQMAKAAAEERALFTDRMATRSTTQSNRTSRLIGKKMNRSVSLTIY
14-3-3 Bad PPI: disrupts binding of bovine 14-3-3 zeta to phospho-Bad peptide | TR-FRET 14-3-3zeta/Dy647-pBad peptide displacement, 1 h | inhibition, % at 21.7 µM | P63103 | 220,000 tested, 0.71% active;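 active means inhibition above about 70%, limit read from the data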;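 further: 0% = full 14-3-3 plus peptide FRET controls and 100% = background without 14-3-3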
RBBP9 inhibitor: inhibitors of human serine hydrolase RBBP9; O75884; recombinant RBBP9, FP-Rh probe fluorescence polarization; inhibition, % at 7.94 µM; 220,000 tested, 0.2% active; AID 1515;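 active means inhibition above the campaign mean of all tested compounds plus 3 SD, cut at about 14% in these data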;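 further: plate controls were DMSO wells with RBBP9 for no effect and wells lacking RBBP9 protein for full effect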
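Measured by: FP readout at 525/598 nm; material: recombinant human RBBP9; also added: Serine-hydrolase probe FP-Rh, 375 nM pre-mixing; medium: Tris buffer pH 8.0, NaCl, Pluronic; replication: one well per compound; doses: one concentration, 7.94 µM nominal, 0.794% DMSO; timing: preincubation 30 min plus labeling 45 min at 25 °C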
NCF1 inh: p47phox (human) inhibition | P14598 | p47phox/p22phox peptide binding, fluorescence polarization, 2 h | inhibition, % at 24.7 µM | 220,000 tested, 0.53% active | AID 1274;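 further: 0% = p47phox with labelled peptide and 100% = labelled peptide alone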
Active calls of the source: *; . = no result given; [ ] = remark or other dose. In the library only some 2.8% were active in any assay of this set; here they are far more common.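 How the source made its calls, unless noted: active means inhibition above about 30% (limit read from the data); inactive means the rest.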

SMILES	eIF4E-4G inh	Wee1 degr inh	14-3-3 Bad PPI	RBBP9 inhibitor	NCF1 inh
CN(C)c1ccc2c(c1)N=C(c1ccco1)OP2(=S)N1CCOCC1 (configuration not stated)	41.3*	-4.7	26.4	-9.2	-8.4
CC1CN(c2ccc([N+](=O)[O-])c(N3CCCCC3)c2)CCN1 (configuration not stated)	-6.9	-1.1	1.6	-10.5	11.2
C=CC[N+]1(C)C2CCC1CC(O)C2 (configuration not stated)	1.8	3.6	-10.2	-4.1	-5.6
c1cncc(C2Nc3cccc4cccc(c34)N2)c1	1.7	11.5*	-3.7	-1.7	2.2
O=C(Cc1ccccc1)N1CCN(CC2CC3C=CC2C3)CC1 (configuration not stated)	5.2	0.7	60.1	-6.9	3.8
CCN1C(=O)/C(=C\c2ccc([N+](=O)[O-])s2)C(=O)NC1=S	24.1	1.9	94.3*	-2.1	-12.3
CCn1c(O)c(C(c2ccccn2)c2c(O)n(CC)c(=S)[nH]c2=O)c(=O)[nH]c1=S	3.9	-2.5	73.3*	-7.5	-6.0
COC(=O)c1c(C)[nH]c(C(=O)C(C)[N+]23CCN(CC2)CC3)c1C (configuration not stated)	13.0	-0.7	80.6*	-3.5	-4.0
C=CCN1C(=O)/C(=C/c2ccc3c(c2)CCCN3CCC)C(=O)NC1=S	6.3	-0.2	7.7	-6.9	42.9*
O=C1C2CCCC1C(N1CCCC1)CC2 (configuration not stated)	0.7	1.3	8.3	3.5	7.3
Cc1cccc(NP(C)(=O)c2nc3c(s2)CCCC3)c1 (configuration not stated)	6.2	-1.5	-7.7	-1.1	0.1
CN(C)/C=C/C(=O)C(Cl)(Cl)Cl	5.1	4.1	4.1	1.9	-10.8
CCOC(=O)c1c(C)n(CCOC)c2ccc(O)cc12	10.8	9.0*	-3.1	-0.6	-1.9
CN1C2CCC1C(COC(=O)c1ccccc1)C(O)C2 (configuration not stated)	-2.0	-2.2	90.6*	-8.7	-6.1
NC1=Nc2ccccc2Oc2ccccc21	-0.5	10.2*	2.9	-4.7	-5.2
COC(=O)C1C=C2c3cccc4[nH]cc(c34)CC2N(C)C1 (configuration not stated)	-4.7	-1.3	7.1	21.3*	-1.1
O=C(Cc1ccccc1)N1CCN(CC2CC=CCC2)CC1 (configuration not stated)	11.2	-0.1	77.2*	-3.6	-4.9
O=C(Nc1cccnc1)c1c(O)c2c(n(Cc3ccccc3)c1=O)CCCC2	61.2*	2.1	7.7	-3.8	-5.7
CN(C)c1ccc(/C=C/[N+](=O)[O-])cc1	2.8	-2.3	-6.7	1.0	43.0*
CN1c2ccccc2Oc2ccccc21	22.4	1.1	9.9	-0.8	1.5
C=CCn1c(O)c(C(C)=NC2CCN(Cc3ccccc3)CC2)c(=O)[nH]c1=O	-11.6	10.7*	7.2	-1.0	-1.0
CC12CCC3C(CC=C4CC5(CCC43C)OCCO5)C1CCC2=O (configuration not stated)	-0.9	1.1	-5.9	-3.3	-6.1
Nc1ccc(S(=O)(=O)N2CCCCC2c2cccnc2)cc1 (configuration not stated)	1.3	-3.9	-7.1	-0.2	-12.6
COc1ccc(-n2c(Cc3cccc([N+](=O)[O-])c3)nc3ccccc3c2=O)cc1	14.1	1.6	-11.3	-7.7	-4.0
COC(=O)C(O)(c1ccc(N(C)C(=O)c2cccs2)cc1)C(F)(F)F (configuration not stated)	1.4	1.3	0.1	-1.0	-5.0
SMILES	eIF4E-4G inh	Wee1 degr inh	14-3-3 Bad PPI	RBBP9 inhibitor	NCF1 inh
O=C(C1CC(=O)N(C2CCCCCCC2)C1)N1CCC2(CC1)OCCO2 (configuration not stated)	2.3	-0.8	4.5	2.3	34.5*
CCCCOc1ccc(CN2CCN(CCO)CC2)cc1	-0.8	2.6	42.3	-10.3	-9.7
COc1ccc2[nH]cc(CCN)c2c1	1.0	-2.1	-10.0	1.3	-2.3
O=C1NC(=O)C(=Cc2ccc3c(c2)OCO3)C(=O)N1	-0.3	9.1*	-16.8	-7.1	-13.0
CCCCCCCCCOc1ccc2[nH]cc(CCN)c2c1	25.3	-0.2	8.6	0.9	92.0*
CCOC(=O)C(C)(CC)NC(=O)CSP(=S)(OCC)OCC (configuration not stated)	-0.6	-1.8	-8.0	3.3	-9.4
c1ccc(-c2nc(N3CCOCC3)s[n+]2-c2ccccc2)cc1	26.8	-0.3	23.6	-7.7	41.5*
O=C(Nc1ccc(F)cc1)N1CC2CC(C1)c1cccc(=O)n1C2 (configuration not stated)	-2.3	-1.5	11.4	-5.6	-10.9
CC(=O)N1CN2CN(C1)CN(C(C)=O)C2	-1.2	-0.1	-2.1	5.7	-9.8
CN(C)C(=O)O/N=C(\N)COc1ccc(C(C)(C)C)cc1	-2.6	-0.5	-6.9	-5.4	-5.5
CC(C)CN(CC(C)C)c1ccc(C=C2C(=O)NC(=S)NC2=O)cc1[N+](=O)[O-]	61.5*[fluorescence artefact?]	-2.1	64.9	-2.5	-29.6
CN1CCN(C(=O)COc2ccc(S(=O)(=O)NCc3ccccc3)cc2Cl)CC1	5.5	-2.6	75.4*	2.5	-3.5
O=C(O)C1C2CC3CC(C2)CC1(n1ncc(N2CCC4(CC2)OCCO4)c(Cl)c1=O)C3 (configuration not stated)	-0.6	2.4	-11.6	0.8	2.2
c1cncc(C2CCCCN2)c1 (configuration not stated)	8.2	-1.9	1.5	-4.1	-2.9
O=C(Nc1ccc(F)cc1)c1c(O)c2c(n(Cc3ccccc3)c1=O)CCCC2	4.7	-1.0	-1.9	3.9	-8.6
COc1cc2c(cc1/C=C/[N+](=O)[O-])OCO2	-3.1	10.7*	10.4	-11.2	-17.7
c1ccc(-c2[nH]c[n+](CC3CO3)c2-c2ccccc2)cc1 (configuration not stated)	4.9	2.3	-16.1	-4.2	30.6*
N#CC[N+]1(CCCNP2(=O)C=C(c3ccccc3)OC(c3ccccc3)=C2)CCOCC1	0.5	-1.3	-18.1	-6.8	-9.7
c1cncc(C2CCCCN2Cc2ccc3c(c2)OCO3)c1 (configuration not stated)	-5.9	-0.3	71.0*	-8.3	-16.7
O=c1[nH]c(O)c(/C=C2/C=CC(c3cc(Cl)ccc3Cl)=N2)c(=O)[nH]1	-12.6	-3.5	45.3	-7.4	50.0*
Cc1nn(CCC#N)c2c1P(=S)(N1CCCC1)OC(c1ccc(F)cc1)=N2 (configuration not stated)	32.5*	-4.3	2.0	-11.3	-5.7
CCC(CO)NC(=O)C1C=C2c3cccc4[nH]cc(c34)CC2N(C)C1 (configuration not stated)	-1.3	5.5	-2.3	-3.4	8.8
CN=C(SCc1ccccc1)c1c(O)n(C)c(=O)n(C)c1=O	.	9.3*	.	-4.7	.
CCN1C(=O)/C(=C/c2ccc3c(c2)CCN3CCCCl)C(=O)NC1=S	9.0	-0.1	-28.0	3.5	3.2

Screening data from PubChem.
